Here are results for 14 molecules from ChEMBL document CHEMBL1150066, “Cytotoxic activity of tetraprenylphenols related to suillin, an antitumor principle from Suillus granulatus” (J Nat Prod, 1992).

Common to all, as to assay type: functional, cell-based
Test [1] relates to KB. Briefly: Cytotoxicity against human KB cells at 5 ug/ml after 72 hrs by MTT assay.
The test system of test [2] is P388. In words: Cytotoxicity against mouse P388 cells after 72 hrs by MTT assay. The following applies: P388, 72 h. The gist of the method:
(§1)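 Cells per well: NSCLC-N6 0.2×10^5, KB 0.1×10^5, P388 0.05×10^5, in RPMI 1640 with 5% fetal calf serum, penicillin/streptomycin and 2 mM glutamine. Test solution added at decreasing concentrations in duplicate wells, then 72 h at 37° in 5% CO2. MTT added for 4 h, formazan dissolved in […], A570 read. IC50 taken from the dose/effect curve relative to controls.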
A general note: Tetrazolium dyes change colour on reduction, which living cells bring about.

Test [3] in a line: Cytotoxicity against human NSCLC-N6 cells after 72 hrs by MTT assay. Conditions: NSCLC-N6, 72 h; call rule not given here. The essentials:
as §1

Test [4] deals with KB. In words: Cytotoxicity against human KB cells after 72 hrs by MTT assay. The gist of the method:
as §1

In test [5] the test system is P388. In words: Cytotoxicity against mouse P388 cells at 5 ug/ml after 72 hrs by MTT assay.
Test [6] can be described thus: Cytotoxicity against human NSCLC-N6 cells at 5 ug/ml after 72 hrs by MTT assay.
Test [7] deals with KB. In words: Cytotoxicity against human KB cells at 10 ug/ml after 72 hrs by MTT assay.

≈ marks a conversion by molar mass, not a printed value.

Turning to `CC(=O)Oc1c(O)cc(O)cc1C/C=C(\C)CC/C=C(\C)CC/C=C(\C)CCC=C(C)C`, the values for the IC50 entry (in the test with KB [1]; with P388 [2]; in test [3]) were “Not Active”, 2.3 µg/mL (≈ 5.22 µM) and 2.3 µg/mL (≈ 5.22 µM), respectively.
`CC(=O)Oc1ccc(O)c(O)c1CCC(C)CCCC(C)CCCC(C)CCCC(C)C` (configuration not stated): the half-maximal inhibitory concentration (IC50) – broadly, the point on the concentration scale where inhibition reaches its midpoint – in the test with KB [4] came to 6.3 µg/mL (≈ 14 µM); in the test on P388 [2], 8.2 µg/mL (≈ 18.3 µM); in test [3], 4.5 µg/mL (≈ 10 µM).
Take `CC(C)=CCC/C(C)=C/CC/C(C)=C/CCC1(C)C=Cc2c(ccc(O)c2O)O1` (configuration not stated): the IC50 entry (with KB [1]; with P388 [5]; in test [6]) was “Not Active” each time.
In the case of `COc1ccc(OC)c(OC)c1C/C=C(\C)CC/C=C(\C)CC/C=C(\C)CCC=C(C)C`, the IC50 entry in the test on KB [7] is “Not Active”; in the test on P388 [2], greater than 10 µg/mL; in test [3], greater than 10 µg/mL.
On to `CC(=O)Oc1ccc(O)c(O)c1C/C=C(\C)CC/C=C(\C)CC/C=C(\C)CCC=C(C)C` [TETRAPRENYLPHENOLSUILLIN], for which the IC50 with KB [4] worked out at 0.7 µg/mL (≈ 1.59 µM); in the test on P388 [2], 0.8 µg/mL (≈ 1.82 µM); in test [3], 1 µg/mL (≈ 2.27 µM).
On to `CC(=O)Oc1ccc2c(c1OC(C)=O)CCC(C)(CCCC(C)CCCC(C)CCCC(C)C)O2` (configuration not stated), for which the half-inhibitory concentration (IC50) in the test with KB [4] is 1.1 µg/mL (≈ 2.25 µM); with P388 [2], 0.7 µg/mL (≈ 1.43 µM); in test [3], 0.9 µg/mL (≈ 1.84 µM).
The corresponding values for `CC(=O)Oc1ccc2c(c1OC(C)=O)C=CC(C)(CC/C=C(\C)CC/C=C(\C)CCC=C(C)C)O2` (configuration not stated) are 1 µg/mL (≈ 2.08 µM), 0.3 µg/mL (≈ 0.624 µM) and 0.7 µg/mL (≈ 1.46 µM).
In the same order, the values of `COc1ccc(OC(C)=O)c(C/C=C(\C)CC/C=C(\C)CC/C=C(\C)CCC=C(C)C)c1OC` are 7.5 µg/mL (≈ 16 µM), 3.7 µg/mL (≈ 7.89 µM) and 5.8 µg/mL (≈ 12.4 µM).
The corresponding values for `COc1c(O)cc(O)cc1C/C=C(\C)CC/C=C(\C)CC/C=C(\C)CCC=C(C)C` are 5 µg/mL (≈ 12.1 µM), 2.1 µg/mL (≈ 5.09 µM) and 2.2 µg/mL (≈ 5.33 µM).
In the case of `COc1ccc(O)c(O)c1C/C=C(\C)CC/C=C(\C)CC/C=C(\C)CCC=C(C)C`, the IC50 result in the test on KB [1] was “Not Active”; in the test on P388 [2], 2.8 µg/mL (≈ 6.79 µM); in test [3] it was greater than 5 µg/mL.
Turning to `CC(=O)Oc1ccc(OC(C)=O)c(OC(C)=O)c1CCC(C)CCCC(C)CCCC(C)CCCC(C)C` (configuration not stated), the IC50 is greater than 10 µg/mL with KB [4], greater than 16.6 µg/mL in the test on P388 [2] and 9 µg/mL (≈ 16.9 µM) in test [3].
The corresponding values for `CC(=O)Oc1cc(C/C=C(\C)CC/C=C(\C)CC/C=C(\C)CCC=C(C)C)c(OC(C)=O)c(OC(C)=O)c1` are 0.9 µg/mL (≈ 1.72 µM), 0.4 µg/mL (≈ 0.762 µM) and 0.8 µg/mL (≈ 1.52 µM).
The corresponding values for `CC(=O)Oc1c(O)ccc(O)c1C/C=C(\C)CC/C=C(\C)CC/C=C(\C)CCC=C(C)C` are 2.5 µg/mL (≈ 5.67 µM), 0.9 µg/mL (≈ 2.04 µM) and 2.9 µg/mL (≈ 6.58 µM).
In the same order, the values of `CC(=O)Oc1ccc(OC(C)=O)c(OC(C)=O)c1C/C=C(\C)CC/C=C(\C)CC/C=C(\C)CCC=C(C)C` are 2 µg/mL (≈ 3.81 µM), 5 µg/mL (≈ 9.53 µM) and 1.9 µg/mL (≈ 3.62 µM).
